Results reported in ChEMBL document CHEMBL1275586, “Phenotypic susceptibility to bevirimat in isolates from HIV-1-infected patients without prior exposure to bevirimat” (Antimicrob Agents Chemother, 2010).

Tests used:
Type in all cases: functional, MT2
[1] = test system: Human immunodeficiency virus 1; assay: Antiviral activity against Human immunodeficiency virus 1 isolate 9 harboring Gag-capsid I138L, A146S, I147L, V215L, N252H, T280A, A340G and E345D mutant gene and protease L10I, I13V, K20M, L33V, M36I, S37N, I54V, R57K, I62V, L63P, I66L, A71V, G73S, P79A, I84V and L90M mutant gene infected in human MT-2 cells by XTT-assay relative to wild-type
In short: (§1)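 Patient Gag-protease (SfoI-XmaI) fragments were ligated into the pXXLAI backbone, with colonies pooled to keep quasispecies. Virus came from 293T transfection, harvested at 2 days. MT-2 infection at 37°C used an input giving XTT signal-to-noise of 2.5–4.0 (≈MOI 0.001). Cells at ≈17,000/well with drug dilutions, 5 days, 37°C; XTT 1 h, A450–650. EC50 from % cell death; fold change vs wild-type LAI.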

[2] = test system: Human immunodeficiency virus 1; assay: Antiviral activity against Human immunodeficiency virus 1 isolate 39 harboring Gag-capsid A146P, I147L, V215L, M228I, G248A, R286K, A326S, G357S and V362I mutant gene and protease K14R, E35D, M36I, S37N, R41K, K45R, D60E, I62V and I64V mutant gene infected in human MT-2 cells by XTT-assay relative to wild-type; in short: as §1
[3] = test system: Human immunodeficiency virus 1; assay: Antiviral activity against Human immunodeficiency virus 1 isolate 37 harboring Gag-capsid V135I, I138P, V143I, Q182H, V215L/V, V218P/A, H219Q, I223V, E230D, N252S, T280A, R286K, K302R and G357S mutant gene and protease S37D, R41K, L63P and I93L mutant gene infected in human MT-2 cells by XTT-assay relative to wild-type; in short: as §1
[4] = test system: Human immunodeficiency virus 1; assay: Antiviral activity against Human immunodeficiency virus 1 isolate 2 harboring Gag-capsid A146P, S173A, V215L, H219P, E230D, N252S, R264K, L268M and A340G mutant gene and protease L10I, I15V, K20R, M36I, S37N, M46I, L63P, T80A, V82A, N83H, I84V, I85T and L90M mutant gene infected in human MT-2 cells by XTT-assay relative to wild-type; in short: as §1
[5] = test system: Human immunodeficiency virus 1; assay: Antiviral activity against Human immunodeficiency virus 1 isolate 25 harboring Gag-capsid I138M, S173A, V215L, N252S, I256T, S310T/S, A340G and E345D mutant gene and protease L10F, V11I, I13V, K20I, V32I, L33F, E34Q, E35D, M36I, S37N, K43T, M46I, F53Y, I54L, Q61N, I62V, L63T, I64V, A71L, T74S, L76V, I84V, L90M and I93L mutant gene infected in human MT-2 cells by XTT-assay relative to wild-type; in short: as §1
[6] = test system: Human immunodeficiency virus 1; assay: Antiviral activity against Human immunodeficiency virus 1 isolate 22 harboring Gag-capsid V215L, H219Q, I223V, N252S, P255A, L268M and A340G mutant gene and Protease L19I, E35D, M36I, S37N, L63P, V77I and I93L mutant gene infected in human MT-2 cells by XTT-assay relative to wild-type; in short: as §1
[7] = test system: Human immunodeficiency virus 1; assay: Antiviral activity against Human immunodeficiency virus 1 isolate 31 harboring Gag-capsid I138L, S173T, V215L, I223N, M228L, G248Q, N252H, T280V and E312D mutant gene and protease I13V, K14R/K, M36I, S37N, I64V, H69K and I72V mutant gene infected in human MT-2 cells by XTT-assay relative to wild-type; in short: as §1
[8] = test system: Human immunodeficiency virus 1; assay: Antiviral activity against Human immunodeficiency virus 1 isolate 10 harboring Gag-capsid I138L, I147L, V159I, V215L, G248A, I256V, T280V, R286K and N315H mutant gene and protease L10I, K20R, E35D, M36I, S37N, R41K, K45R, F53L, I54V, L63P, I64V, A71T, V82A, L90M and I93L mutant gene infected in human MT-2 cells by XTT-assay relative to wild-type; in short: as §1
[9] = test system: Human immunodeficiency virus 1; assay: Antiviral activity against Human immunodeficiency virus 1 isolate 28 harboring Gag-capsid I138M mutant gene and protease L10I, I13V, L23I, L33F, S37N, M46I, I54V, K55R, R57K, Q58E, D60E, I62V, L63P, A71I, I72V, L76V, V77I, V82A, I84V, I85V, L89M, L90M and I93L mutant gene infected in human MT-2 cells by XTT-assay relative to wild-type; in short: as §1
[10] = test system: Human immunodeficiency virus 1; assay: Antiviral activity against Human immunodeficiency virus 1 isolate 3 harboring Gag-capsid I138L, A146P, I147L, V159I, S176A, V215L, H219Q/H, T242N, G248A, T280V, A340G and G357S mutant gene and protease L10I, T31S/T, V32I, M36I/M, S37C, R41K, M46I, F53L, I54V, R57K, L63P, I64V, A71V, V82A and L90M mutant gene infected in human MT-2 cells by XTT-assay relative to wild-type; in short: as §1
[11] = test system: Human immunodeficiency virus 1; assay: Antiviral activity against Human immunodeficiency virus 1 isolate 7 harboring Gag-capsid I138L, I147L, S173A, V215L, I223V, T242N, G248A, N252A, I126T, T280V and E312D mutant gene and protease K20R, M36I, R41K, M46I, L63Q, I64V, P79S, V82F and L90M mutant gene infected in human MT-2 cells by XTT-assay relative to wild-type; in short: as §1
[12] = test system: Human immunodeficiency virus 1; assay: Antiviral activity against Human immunodeficiency virus 1 isolate 12 harboring Gag-capsid I138L E207D, V215L, V218P, H219Q, M228I, G248T, T280S, E312D, A340G, G357S and V362I mutant gene and protease S37N, I62V/I, L63P, I64L and V82I mutant gene infected in human MT-2 cells by XTT-assay relative to wild-type; in short: as §1
[13] = test system: Human immunodeficiency virus 1; assay: Antiviral activity against Human immunodeficiency virus 1 isolate 35 harboring Gag-capsid V159I, I223T, N252S, A326S/A, A340G and G357S mutant gene and protease I15V, G16E, E35D, S37N, L63H and I72V mutant gene infected in human MT-2 cells by XTT-assay relative to wild-type; in short: as §1
[14] = test system: Human immunodeficiency virus 1; assay: Antiviral activity against Human immunodeficiency virus 1 isolate 29 harboring Gag-capsid I138M, A146P, R286K, T303V and A326S mutant gene and protease L10F, I13V, V32I, M36L, S37N, L38W, P39Q, M46I, I47V, I50V, I62V, L63P, A71I, I72V and V82A mutant gene infected in human MT-2 cells by XTT-assay relative to wild-type; in short: as §1

Compound	fold change (FC) [1]	fold change (FC) [2]	fold change (FC) [3]	fold change (FC) [4]	fold change (FC) [5]	fold change (FC) [6]	fold change (FC) [7]	fold change (FC) [8]	fold change (FC) [9]	fold change (FC) [10]	fold change (FC) [11]	fold change (FC) [12]	fold change (FC) [13]	fold change (FC) [14]
Cc1cccc(C)c1OCC(=O)N[C@@H](Cc1ccccc1)[C@@H](O)C[C@H](Cc1ccccc1)NC(=O)[C@H](C(C)C)N1CCCNC1=O [LOPINAVIR]	16.5	0.8	0.8	15.5	58.9	0.9	1.1	15.3	99.3	13	4.1	1.1	1	89.3
COC(=O)N[C@H](C(=O)N[C@@H](Cc1ccccc1)[C@@H](O)CN(Cc1ccc(-c2ccccn2)cc1)NC(=O)[C@@H](NC(=O)OC)C(C)(C)C)C(C)(C)C [ATAZANAVIR]	44.4	1.4	0.9	10.7	184	1.3	1.9	8.5	14.4	15.1	1	1.2	0.9	3.2
